This passage reports Tm and folding enthalpy results from the array DNA melting data of Ke et al. (doi:10.1101/2024.01.08.574731).

A short description of data set [1]: melting temperature; fluorescence melt of hairpins on a sequencing array, two-state fit, raised by 9.35 °C to match UV melts. To be noted: sodium 0.088 M. In outline:
(§1)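 Cy3 signals were normalised both to pre-quench Cy3 and to control constructs. They came from library hairpins carrying annealed Cy3 and quencher oligos on a sequenced MiSeq flow cell, imaged in 50 mM Na-HEPES pH 8.0, 25 mM NaCl, in 2.5 °C steps up to 60 °C. Bootstrapped two-state fits gave melting temperature and folding enthalpy, and four replicates were combined by inverse variance. Fitted temperatures were then raised by 9.35 °C to match UV melts.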

The nature of data set [2]: folding enthalpy; higher = less favourable; fluorescence melt of hairpins on a sequencing array, two-state fit. To be noted: sodium 0.088 M. In outline:
as §1

As to GGGTTCGAAAGAACCCCC ((((((....)))..))), the Tm in data set [1] amounted to 68.2 °C. The folding enthalpy in data set [2] was -9.24 kcal/mol.
Regarding GGGTTCGAAAGAATCCCC ((((((....)))..))), the Tm in data set [1] stood at 50.6 °C. The folding enthalpy in data set [2] was -15.9 kcal/mol.
The corresponding values for GGGTTCGAAAGAATGCCC ((((((....)))..))) are 35.3 °C and -21.1 kcal/mol.
Regarding GGGTTCGAAAGAATTCCC ((((((....)))..))), the Tm in data set [1] came out at 33.8 °C. In data set [2], the folding enthalpy is -20.4 kcal/mol.
In the case of GGGTTCGGAAACGAGTCC ((..(((....)))..)), the Tm in data set [1] turned out to be 37.7 °C. Moreover, in data set [2], the folding enthalpy was -25.4 kcal/mol.
As for GGGTTCGGAAACGGATCC ((.(.((....)).).)), in data set [1], the Tm stood at 40.2 °C. In data set [2], the folding enthalpy was -27.2 kcal/mol.
As to GGGTTCTCGAAAGAGCCC (((..(((....)))))), the Tm in data set [1] came to 48.1 °C. Also, in data set [2], the folding enthalpy is -26.5 kcal/mol.
Consider GGGTTGCCGAAAGGCCCC (((..(((....)))))), for which the Tm in data set [1] was 48.4 °C. Also, in data set [2], the folding enthalpy was -14.5 kcal/mol.
Turning to GGGTTGGGAAACCGACCC ((((.((....)).)))), in data set [1], the Tm was found to be 58.4 °C. In addition, the folding enthalpy in data set [2] was -45.4 kcal/mol.
As for GGGTTGGGAAACTAACCC (((((.(....).))))), the Tm in data set [1] amounted to 50.6 °C. For the same sequence, the folding enthalpy in data set [2] was -40.6 kcal/mol.
For the sequence GGGTTGTCGAAAGACCCC (((..(((....)))))), the Tm in data set [1] came to 42.7 °C. Besides, the folding enthalpy in data set [2] was -20.5 kcal/mol.
GGGTTTCGAAAGAAGCCC (((.(((....))).))): the Tm in data set [1] is 57.1 °C. The folding enthalpy in data set [2] was -44.4 kcal/mol.
In the case of GGGTTTGGAAACGAATCC ((.((.(....).)).)), the Tm in data set [1] came to 34.6 °C. Also, the folding enthalpy in data set [2] is -25.1 kcal/mol.
With GGTAAACGAAAGTTACC (((.(((....)))))), in data set [1], the Tm stood at 46 °C. In data set [2], the folding enthalpy is -25.6 kcal/mol.
In the case of GGTAAAGGAAACTTTATC (.(((((....))))).), the Tm in data set [1] was determined as 30.5 °C. Besides, the folding enthalpy in data set [2] was -18.7 kcal/mol.
With GGTAACCGAAAGGTACC (((.(((....)))))), the Tm in data set [1] was 51.1 °C. Also, the folding enthalpy in data set [2] was -19.4 kcal/mol.
For the sequence GGTAACGAAAGTTAAACC ((((((....)))..))), the Tm in data set [1] came to 32.3 °C. The folding enthalpy in data set [2] is -16.1 kcal/mol.
Regarding GGTAACGAAAGTTGGACC ((((((....)))..))), the Tm in data set [1] is 26.8 °C. In addition, in data set [2], the folding enthalpy is -15.5 kcal/mol.
The corresponding values for GGTAAGTCGAAAGACACC (((..(((....)))))) are 37.3 °C and -17.9 kcal/mol.
In the same order, the values of GGTAATGGAAACATCACC (((.(((....))).))) are 30.7 °C and -18.2 kcal/mol.
In the same order, the values of GGTAATGGAAACATTATC (.(((((....))))).) are 35.7 °C and -26.8 kcal/mol.
With GGTAATGGAAACGTTACC (((((.(....).))))), the Tm in data set [1] is 45 °C. Besides, the folding enthalpy in data set [2] is -40.4 kcal/mol.
As to GGTACAGAAATGTACC ((((((....)))))), the Tm in data set [1] turned out to be 53 °C. Moreover, in data set [2], the folding enthalpy is -38 kcal/mol.
Consider GGTACAGCGAAAGCTACC (((..(((....)))))), for which the Tm in data set [1] amounted to 38.1 °C. In addition, in data set [2], the folding enthalpy was -16.4 kcal/mol.
For GGTACAGGAAACTGCACC (((.(((....))).))), the Tm in data set [1] was 44.2 °C. For the same sequence, the folding enthalpy in data set [2] is -32.5 kcal/mol.
On to GGTACCCCGAAAGGGACC (((..(((....)))))), for which the Tm in data set [1] is 46.7 °C. Besides, the folding enthalpy in data set [2] was -19.8 kcal/mol.
With GGTACCGAAAGGTCACC ((((((....))).))), the Tm in data set [1] is 46.8 °C. Besides, in data set [2], the folding enthalpy is -17.7 kcal/mol.
Regarding GGTACCGAAAGGTCCACC ((((((....)))..))), the Tm in data set [1] was 41.3 °C. Further, in data set [2], the folding enthalpy was -13.3 kcal/mol.
As for GGTACCGAAAGGTCGACC ((((((....)))..))), in data set [1], the Tm was 36.5 °C. In addition, the folding enthalpy in data set [2] is -13.6 kcal/mol.
On to GGTACCGAAAGGTCTACC ((((((....)))..))), for which the Tm in data set [1] was found to be 33.9 °C. In addition, the folding enthalpy in data set [2] is -15 kcal/mol.
The corresponding values for GGTACCGAAAGGTGACC ((((((....))).))) are 48.4 °C and -21.5 kcal/mol.
GGTACCGAAAGGTGGACC ((((((....)))..))): the Tm in data set [1] was 37.8 °C. Besides, the folding enthalpy in data set [2] is -17 kcal/mol.
Take GGTACCGGAAACGGTACC (((((((....))))))): the Tm in data set [1] is 69 °C. For the same sequence, the folding enthalpy in data set [2] is -30.5 kcal/mol.
Take GGTACGCCGAAAGGCACC (((..(((....)))))): the Tm in data set [1] came to 32 °C. Further, the folding enthalpy in data set [2] was -8.21 kcal/mol.
On to GGTACGCGAAAGCGCACC (((.(((....))).))), for which the Tm in data set [1] was determined as 57.6 °C. The folding enthalpy in data set [2] was -28.6 kcal/mol.
Turning to GGTACGGAAACGTACC ((((((....)))))), in data set [1], the Tm turned out to be 65.8 °C. In addition, the folding enthalpy in data set [2] was -37.8 kcal/mol.
On to GGTACGTCGAAAGACACC (((..(((....)))))), for which the Tm in data set [1] worked out at 33.3 °C. Further, the folding enthalpy in data set [2] is -9.89 kcal/mol.
Take GGTACTCCGAAAGGAACC (((..(((....)))))): the Tm in data set [1] is 25.4 °C. Besides, the folding enthalpy in data set [2] is -9.52 kcal/mol.
In the case of GGTACTGCGAAAGCAACC (((..(((....)))))), the Tm in data set [1] was determined as 28.8 °C. For the same sequence, the folding enthalpy in data set [2] is -9.7 kcal/mol.
In the same order, the values of GGTACTGGAAACAGTACC (((((((....))))))) are 61.5 °C and -50.7 kcal/mol.
As to GGTACTGGAAACAGTGTC (..((((....))))..), in data set [1], the Tm was 28.9 °C. Further, in data set [2], the folding enthalpy is -13.9 kcal/mol.
For GGTAGACCGAAAGGTACC (((..(((....)))))), in data set [1], the Tm is 38 °C. Besides, the folding enthalpy in data set [2] is -19.8 kcal/mol.
In the same order, the values of GGTAGACGAAAGTCCACC (((.(((....))).))) are 46.3 °C and -23.8 kcal/mol.
In the case of GGTAGAGAAATCTACC ((((((....)))))), the Tm in data set [1] was found to be 49.2 °C. The folding enthalpy in data set [2] was -25.2 kcal/mol.
In the same order, the values of GGTAGAGCGAAAGCTACC (((..(((....)))))) are 45.5 °C and -17.3 kcal/mol.
Regarding GGTAGCACGAAAGTGACC (((..(((....)))))), the Tm in data set [1] amounted to 32.2 °C. For the same sequence, the folding enthalpy in data set [2] is -13.9 kcal/mol.
In the case of GGTAGCCGAAAGGCAACC (((.(((....))).))), the Tm in data set [1] was 57.9 °C. Also, in data set [2], the folding enthalpy is -23.8 kcal/mol.
Consider GGTAGCGAAAGCTATACC ((((((....)))..))), for which, in data set [1], the Tm is 44 °C. For the same sequence, the folding enthalpy in data set [2] is -15.5 kcal/mol.
GGTAGCGAAAGCTCCACC ((((((....)))..))): the Tm in data set [1] was 38.8 °C. In data set [2], the folding enthalpy is -13.2 kcal/mol.
In the same order, the values of GGTAGCGAAAGCTGAACC ((((((....)))..))) are 38.2 °C and -17.6 kcal/mol.
Consider GGTAGCGAAAGCTTACC ((((((....))).))), for which the Tm in data set [1] was found to be 51.6 °C. The folding enthalpy in data set [2] was -20.9 kcal/mol.
In the case of GGTAGCGGAAACACTACC (((((.(....).))))), in data set [1], the Tm came out at 44.8 °C. Besides, the folding enthalpy in data set [2] is -30.9 kcal/mol.
Take GGTAGCGGAAACGCCACC (((.(((....))).))): the Tm in data set [1] was determined as 48.3 °C. The folding enthalpy in data set [2] is -24.8 kcal/mol.
With GGTAGCGGAAACGCTATC (.(((((....))))).), the Tm in data set [1] was 51.8 °C. Further, the folding enthalpy in data set [2] is -29.2 kcal/mol.
As to GGTAGCGGAAACGTTACC ((((.((....)).)))), the Tm in data set [1] is 50.4 °C. The folding enthalpy in data set [2] is -32.4 kcal/mol.
Regarding GGTAGGCCGAAAGGCACC (((..(((....)))))), the Tm in data set [1] stood at 41.9 °C. In addition, the folding enthalpy in data set [2] is -12 kcal/mol.
As to GGTAGGGGAAACCCCACC (((.(((....))).))), the Tm in data set [1] was 46.2 °C. Besides, the folding enthalpy in data set [2] is -23.7 kcal/mol.
The corresponding values for GGTAGGGGAAACCTTACC ((((.((....)).)))) are 44.1 °C and -30.5 kcal/mol.
The corresponding values for GGTAGGGGAAACTCTACC (((((.(....).))))) are 46 °C and -37.4 kcal/mol.
In the case of GGTAGTGAAAACTACC ((((((....)))))), the Tm in data set [1] was 58.5 °C. Moreover, the folding enthalpy in data set [2] was -33.4 kcal/mol.
In the case of GGTAGTGGAAACACCACC (((.(((....))).))), the Tm in data set [1] was 40 °C. The folding enthalpy in data set [2] is -20.8 kcal/mol.
Consider GGTAGTGGAAACGTTACC ((((..(....)..)))), for which, in data set [1], the Tm is 34.5 °C. Moreover, in data set [2], the folding enthalpy was -17.1 kcal/mol.
Regarding GGTATACGAAAGTAAACC (((.(((....))).))), in data set [1], the Tm amounted to 43.6 °C. Also, the folding enthalpy in data set [2] is -28.4 kcal/mol.
On to GGTATCACGAAAGTGACC (((..(((....)))))), for which the Tm in data set [1] worked out at 30 °C. The folding enthalpy in data set [2] is -9.93 kcal/mol.
As to GGTATCCCGAAAGGGACC (((..(((....)))))), the Tm in data set [1] amounted to 34.8 °C. Besides, in data set [2], the folding enthalpy was -9.73 kcal/mol.
Consider GGTATCCGAAAGGACACC (((.(((....))).))), for which the Tm in data set [1] was 47.5 °C. The folding enthalpy in data set [2] was -25.2 kcal/mol.
The corresponding values for GGTATCGAAAGATCACC ((((((....))).))) are 35 °C and -21.9 kcal/mol.
With GGTATCGCGAAAGCGACC (((..(((....)))))), the Tm in data set [1] came to 31.7 °C. Moreover, the folding enthalpy in data set [2] is -9.09 kcal/mol.
For GGTATCGGAAACAATACC (((((.(....).))))), in data set [1], the Tm came out at 31.6 °C. Besides, in data set [2], the folding enthalpy was -34.9 kcal/mol.
For GGTATCGGAAACGACACC (((.(((....))).))), the Tm in data set [1] came out at 43.4 °C. Besides, the folding enthalpy in data set [2] is -30.7 kcal/mol.
The corresponding values for GGTATGAAAATACC (((((....))))) are 47.5 °C and -20.9 kcal/mol.
The corresponding values for GGTATGCGAAAGCAAACC (((.(((....))).))) are 53 °C and -30.2 kcal/mol.
In the same order, the values of GGTATGGGAAACCGTACC ((((.((....)).)))) are 50.5 °C and -38.5 kcal/mol.
